Measurements from ChEMBL document CHEMBL1134694, “Discovery of macrocyclic hydroxamic acids containing biphenylmethyl derivatives at P1', a series of selective TNF-alpha converting enzyme inhibitors with potent cellular activity in the inhibition of TNF-alpha release” (J Med Chem, 2001).

How the values were obtained:
Homo sapiens [1] = species: Homo sapiens; test: Binding affinity against human serum protein; assay type: functional
How it was run: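 Binding to human serum proteins, reported as the mean percentage of compound bound across three determinations.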

Neutrophil collagenase = Neutrophil collagenase (Homo sapiens, UniProt P22894); test: Inhibition of matrix metalloprotease-8
Interstitial collagenase [2] = biological target: T1, Interstitial collagenase (Homo sapiens, UniProt P03956); test: Inhibition of matrix metalloprotease-1
T1 sequence (P03956 whole entry): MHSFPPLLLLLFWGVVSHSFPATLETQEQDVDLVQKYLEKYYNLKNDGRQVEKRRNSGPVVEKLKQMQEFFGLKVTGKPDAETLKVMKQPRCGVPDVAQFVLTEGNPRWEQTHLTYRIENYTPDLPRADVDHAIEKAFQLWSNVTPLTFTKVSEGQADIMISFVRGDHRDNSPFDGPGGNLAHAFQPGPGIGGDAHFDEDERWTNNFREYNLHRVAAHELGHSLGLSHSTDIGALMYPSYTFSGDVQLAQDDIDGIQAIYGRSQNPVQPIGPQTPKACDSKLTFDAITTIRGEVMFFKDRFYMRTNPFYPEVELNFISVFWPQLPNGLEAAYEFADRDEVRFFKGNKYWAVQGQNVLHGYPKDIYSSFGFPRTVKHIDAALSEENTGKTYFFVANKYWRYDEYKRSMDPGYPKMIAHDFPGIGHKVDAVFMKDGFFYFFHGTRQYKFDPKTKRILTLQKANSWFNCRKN

[3] = biological target: Matrix metalloproteinase-15 (Homo sapiens, UniProt P51511); test: Inhibition of matrix metalloprotease-15
[4] = biological target: 72 kDa type IV collagenase (Homo sapiens, UniProt P08253)
[5] = biological target: Matrix metalloproteinase-14 (Homo sapiens, UniProt P50281); test: Inhibition of matrix metalloprotease-14
[6] = biological target: Disintegrin and metalloproteinase domain-containing protein 17 (Sus scrofa, UniProt O77636)
Stromelysin-1 = Stromelysin-1 (Homo sapiens, UniProt P08254); test: Inhibition of matrix metalloprotease-3
[7] = biological target: Macrophage metalloelastase (Homo sapiens, UniProt P39900); test: Inhibition of matrix metalloprotease-12
[8] = biological target: Matrix metalloproteinase-9 (Homo sapiens, UniProt P14780); test: Inhibition of human matrix metalloprotease-9
Stromelysin-2 = Stromelysin-2 (Homo sapiens, UniProt P09238); test: Inhibition of matrix metalloprotease-10
[9] = biological target: Matrix metalloproteinase-16 (Homo sapiens, UniProt P51512); test: Inhibition of matrix metalloprotease-16
Matrilysin = biological target: T2, Matrilysin (Homo sapiens, UniProt P09237); test: Inhibition of matrix metalloprotease-7
T2 sequence (P09237 whole entry): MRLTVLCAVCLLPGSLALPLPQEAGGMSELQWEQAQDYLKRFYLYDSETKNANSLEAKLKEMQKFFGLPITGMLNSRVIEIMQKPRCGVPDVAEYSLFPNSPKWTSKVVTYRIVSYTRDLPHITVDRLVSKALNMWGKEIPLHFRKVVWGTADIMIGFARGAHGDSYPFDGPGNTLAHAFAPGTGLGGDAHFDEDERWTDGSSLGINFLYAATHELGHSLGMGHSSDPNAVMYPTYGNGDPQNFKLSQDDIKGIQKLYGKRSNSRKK

Homo sapiens [10] = species: Homo sapiens; test: Inhibition of TNF-alpha release in LPS-stimulated human whole blood assay(WBA); assay type: functional, organism-based
How it was run: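 Human whole blood stimulated with LPS; inhibition of TNF-alpha release measured in blood from three separate donors.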

Collagenase 3 = Collagenase 3 (Homo sapiens, UniProt P45452); test: Inhibition of matrix metalloprotease-13
Interstitial collagenase [11] = biological target: T1, Interstitial collagenase; test: Inhibition of human matrix metalloprotease-1

Sequence of Matrix metalloproteinase-15 (P51511 whole entry): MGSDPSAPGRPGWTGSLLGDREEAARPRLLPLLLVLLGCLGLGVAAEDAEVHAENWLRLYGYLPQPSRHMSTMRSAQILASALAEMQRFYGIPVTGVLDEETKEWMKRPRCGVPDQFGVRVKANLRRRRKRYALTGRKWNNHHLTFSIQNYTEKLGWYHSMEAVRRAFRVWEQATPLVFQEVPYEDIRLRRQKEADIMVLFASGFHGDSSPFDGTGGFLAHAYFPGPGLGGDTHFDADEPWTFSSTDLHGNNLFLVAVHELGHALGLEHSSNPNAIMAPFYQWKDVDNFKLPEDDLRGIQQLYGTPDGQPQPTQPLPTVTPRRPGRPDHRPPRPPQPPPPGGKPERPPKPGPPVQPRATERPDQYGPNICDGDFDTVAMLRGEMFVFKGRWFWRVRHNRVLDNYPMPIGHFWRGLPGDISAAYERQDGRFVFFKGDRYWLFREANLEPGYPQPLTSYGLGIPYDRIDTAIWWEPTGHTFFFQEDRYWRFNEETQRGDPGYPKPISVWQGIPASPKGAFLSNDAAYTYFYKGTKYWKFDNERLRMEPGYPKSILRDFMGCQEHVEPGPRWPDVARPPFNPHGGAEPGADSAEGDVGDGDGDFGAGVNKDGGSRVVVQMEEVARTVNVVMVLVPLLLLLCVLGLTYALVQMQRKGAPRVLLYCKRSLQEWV
Sequence of Macrophage metalloelastase (P39900 whole entry): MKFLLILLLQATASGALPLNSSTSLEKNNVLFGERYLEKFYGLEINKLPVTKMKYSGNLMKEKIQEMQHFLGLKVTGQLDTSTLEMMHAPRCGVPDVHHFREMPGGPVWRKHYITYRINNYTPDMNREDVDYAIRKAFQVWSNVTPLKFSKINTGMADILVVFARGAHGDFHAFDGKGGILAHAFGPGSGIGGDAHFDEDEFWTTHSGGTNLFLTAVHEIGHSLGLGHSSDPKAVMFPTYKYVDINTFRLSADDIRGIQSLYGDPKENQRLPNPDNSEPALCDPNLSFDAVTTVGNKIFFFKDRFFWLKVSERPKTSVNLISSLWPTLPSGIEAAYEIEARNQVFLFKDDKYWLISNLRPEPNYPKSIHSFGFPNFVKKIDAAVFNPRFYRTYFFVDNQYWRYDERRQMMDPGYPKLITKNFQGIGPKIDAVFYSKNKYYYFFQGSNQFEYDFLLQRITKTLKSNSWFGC
Sequence of Stromelysin-1 (P08254 whole entry): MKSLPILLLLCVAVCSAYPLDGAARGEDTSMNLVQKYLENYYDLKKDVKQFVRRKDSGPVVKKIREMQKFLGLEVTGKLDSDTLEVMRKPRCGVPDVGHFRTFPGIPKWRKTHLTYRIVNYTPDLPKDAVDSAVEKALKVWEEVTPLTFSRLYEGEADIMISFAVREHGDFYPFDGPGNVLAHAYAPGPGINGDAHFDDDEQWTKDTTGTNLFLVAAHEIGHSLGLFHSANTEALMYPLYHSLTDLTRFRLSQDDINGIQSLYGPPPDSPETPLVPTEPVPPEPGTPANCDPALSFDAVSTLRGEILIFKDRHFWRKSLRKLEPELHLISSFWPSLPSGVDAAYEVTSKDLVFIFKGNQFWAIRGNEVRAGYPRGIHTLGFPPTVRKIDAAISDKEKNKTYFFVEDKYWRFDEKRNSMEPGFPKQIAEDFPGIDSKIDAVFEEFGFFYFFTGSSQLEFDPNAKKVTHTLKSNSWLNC
Sequence of Matrix metalloproteinase-9 (P14780 whole entry): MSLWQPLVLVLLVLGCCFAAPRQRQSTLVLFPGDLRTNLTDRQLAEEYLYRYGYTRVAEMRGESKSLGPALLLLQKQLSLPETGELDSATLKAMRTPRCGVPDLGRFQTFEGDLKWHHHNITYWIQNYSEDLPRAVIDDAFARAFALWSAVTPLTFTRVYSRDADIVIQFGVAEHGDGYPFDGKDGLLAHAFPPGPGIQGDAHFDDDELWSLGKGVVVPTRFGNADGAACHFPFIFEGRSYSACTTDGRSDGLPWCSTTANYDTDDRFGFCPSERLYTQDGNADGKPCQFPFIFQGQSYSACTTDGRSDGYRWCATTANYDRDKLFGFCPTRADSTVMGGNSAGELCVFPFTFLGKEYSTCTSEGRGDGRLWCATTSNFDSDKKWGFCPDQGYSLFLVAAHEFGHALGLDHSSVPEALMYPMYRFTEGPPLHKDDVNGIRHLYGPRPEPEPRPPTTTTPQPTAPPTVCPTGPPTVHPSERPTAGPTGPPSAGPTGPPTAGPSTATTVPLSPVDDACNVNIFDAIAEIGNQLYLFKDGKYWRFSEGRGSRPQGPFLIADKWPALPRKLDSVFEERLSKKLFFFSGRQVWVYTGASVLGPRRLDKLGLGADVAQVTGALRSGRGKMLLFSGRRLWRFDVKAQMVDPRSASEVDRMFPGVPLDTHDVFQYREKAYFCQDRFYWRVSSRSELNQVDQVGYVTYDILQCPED
Sequence of Stromelysin-2 (P09238 whole entry): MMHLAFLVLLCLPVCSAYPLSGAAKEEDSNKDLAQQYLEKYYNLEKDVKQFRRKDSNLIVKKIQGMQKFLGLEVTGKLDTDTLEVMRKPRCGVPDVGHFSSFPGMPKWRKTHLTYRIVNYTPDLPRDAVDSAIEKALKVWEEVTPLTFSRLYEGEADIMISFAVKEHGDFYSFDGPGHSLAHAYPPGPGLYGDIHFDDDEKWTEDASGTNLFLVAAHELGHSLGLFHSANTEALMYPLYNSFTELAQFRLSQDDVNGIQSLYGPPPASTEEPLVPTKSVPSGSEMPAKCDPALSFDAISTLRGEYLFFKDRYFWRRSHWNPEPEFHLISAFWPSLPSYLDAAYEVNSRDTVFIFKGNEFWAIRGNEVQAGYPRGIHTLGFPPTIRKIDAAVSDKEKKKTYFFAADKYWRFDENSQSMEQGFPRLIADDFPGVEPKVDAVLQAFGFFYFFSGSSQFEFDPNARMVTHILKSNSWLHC
Sequence of Disintegrin and metalloproteinase domain-containing protein 17 (O77636 whole entry, the tested form may be a part): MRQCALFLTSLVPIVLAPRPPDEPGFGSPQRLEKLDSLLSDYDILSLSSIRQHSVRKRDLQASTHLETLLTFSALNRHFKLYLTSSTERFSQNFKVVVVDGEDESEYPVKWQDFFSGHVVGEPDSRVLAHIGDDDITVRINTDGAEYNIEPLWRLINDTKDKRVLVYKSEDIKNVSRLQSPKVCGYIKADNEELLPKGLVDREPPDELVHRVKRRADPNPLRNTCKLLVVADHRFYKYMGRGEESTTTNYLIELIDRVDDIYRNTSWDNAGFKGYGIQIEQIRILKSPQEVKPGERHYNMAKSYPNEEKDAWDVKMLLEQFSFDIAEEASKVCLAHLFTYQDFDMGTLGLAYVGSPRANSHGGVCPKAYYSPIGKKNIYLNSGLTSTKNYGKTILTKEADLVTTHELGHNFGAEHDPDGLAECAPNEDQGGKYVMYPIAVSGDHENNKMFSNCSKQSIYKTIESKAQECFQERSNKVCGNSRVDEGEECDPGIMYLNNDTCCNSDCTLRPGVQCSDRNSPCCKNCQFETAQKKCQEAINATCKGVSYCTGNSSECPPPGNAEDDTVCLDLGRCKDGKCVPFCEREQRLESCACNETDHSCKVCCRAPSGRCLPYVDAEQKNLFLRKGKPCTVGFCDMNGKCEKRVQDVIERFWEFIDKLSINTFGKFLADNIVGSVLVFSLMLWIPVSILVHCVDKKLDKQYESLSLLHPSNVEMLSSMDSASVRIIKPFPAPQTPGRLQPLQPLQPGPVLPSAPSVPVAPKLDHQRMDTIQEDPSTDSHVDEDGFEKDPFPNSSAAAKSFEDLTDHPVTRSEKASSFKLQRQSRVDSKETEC
Sequence of Neutrophil collagenase (P22894 whole entry): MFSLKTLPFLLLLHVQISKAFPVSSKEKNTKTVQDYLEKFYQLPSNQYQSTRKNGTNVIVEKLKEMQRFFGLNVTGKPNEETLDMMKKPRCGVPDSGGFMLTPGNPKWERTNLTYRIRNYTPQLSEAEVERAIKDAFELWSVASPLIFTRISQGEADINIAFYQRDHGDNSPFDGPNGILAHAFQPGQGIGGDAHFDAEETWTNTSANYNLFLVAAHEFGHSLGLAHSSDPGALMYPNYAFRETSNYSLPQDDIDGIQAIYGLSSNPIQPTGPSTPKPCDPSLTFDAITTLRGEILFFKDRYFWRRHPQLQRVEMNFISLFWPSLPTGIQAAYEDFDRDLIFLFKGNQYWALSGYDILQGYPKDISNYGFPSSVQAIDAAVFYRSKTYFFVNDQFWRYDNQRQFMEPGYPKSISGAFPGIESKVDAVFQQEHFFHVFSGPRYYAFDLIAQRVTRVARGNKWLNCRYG
Sequence of 72 kDa type IV collagenase (P08253 whole entry): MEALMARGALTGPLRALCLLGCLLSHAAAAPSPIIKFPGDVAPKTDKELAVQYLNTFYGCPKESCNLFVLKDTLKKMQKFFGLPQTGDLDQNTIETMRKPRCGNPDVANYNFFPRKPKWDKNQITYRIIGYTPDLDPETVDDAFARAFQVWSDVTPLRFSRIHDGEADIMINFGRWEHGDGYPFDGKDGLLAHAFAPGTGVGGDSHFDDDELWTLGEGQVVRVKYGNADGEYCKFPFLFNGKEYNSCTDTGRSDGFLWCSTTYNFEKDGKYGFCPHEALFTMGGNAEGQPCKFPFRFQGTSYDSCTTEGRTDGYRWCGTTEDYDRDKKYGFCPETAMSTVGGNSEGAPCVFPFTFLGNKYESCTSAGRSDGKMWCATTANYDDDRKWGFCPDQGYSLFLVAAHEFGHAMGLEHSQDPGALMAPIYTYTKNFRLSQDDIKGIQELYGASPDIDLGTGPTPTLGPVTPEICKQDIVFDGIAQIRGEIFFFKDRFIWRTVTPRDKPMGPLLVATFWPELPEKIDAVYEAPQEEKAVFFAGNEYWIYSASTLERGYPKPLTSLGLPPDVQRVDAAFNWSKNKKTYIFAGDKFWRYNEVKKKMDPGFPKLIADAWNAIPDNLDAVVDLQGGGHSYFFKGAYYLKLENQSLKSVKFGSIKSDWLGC

| Structure (SMILES) | Bound (Homo sapiens [1]) [%] | Ki (Neutrophil collagenase) [nM] | Ki (Interstitial collagenase [2]) [nM] | Ki [3] [nM] | Ki [4] [nM] | Ki [5] [nM] | Ki [6] [nM] | Ki (Stromelysin-1) [nM] | Ki [7] [nM] | Ki [8] [nM] | Ki (Stromelysin-2) [nM] | Ki [9] [nM] | Ki (Matrilysin) [nM] | IC50 (Homo sapiens [10]) [nM] | Ki (Collagenase 3) [nM] | Ki (Interstitial collagenase [11]) [nM] |
| --- | --- | --- | --- | --- | --- | --- | --- | --- | --- | --- | --- | --- | --- | --- | --- | --- |
| CC(C)C[C@H]1C(=O)N[C@H](C(=O)NCC(=O)N2CCOCC2)CCCCNC(=O)OCCC[C@@H]1C(=O)NO | 1 |  |  |  |  |  |  |  |  |  |  |  |  |  |  |  |
| NC(=O)CNC(=O)[C@@H]1CCCCNC(=O)OCCC[C@H](C(=O)NO)[C@@H](Cc2ccc(-c3ccccc3C(F)(F)F)cc2)C(=O)N1 |  | 428 | > 2000 | > 2000 | 1870 | > 2000 | 1.5 | > 2000 | > 2000 | > 2000 | > 2000 | > 2000 | 1340 | 180 | 442 |  |
| O=C1NCCCC[C@@H](C(=O)NCC(=O)N2CCOCC2)NC(=O)[C@H](Cc2ccc(-c3c(F)cccc3F)cc2)[C@@H](C(=O)NO)CCCO1 | 25 |  |  |  | 0.64 |  | 6.3 |  |  | 21 |  |  |  | 3700 |  | > 2000 |
| CS(=O)(=O)c1ccccc1-c1ccc(C[C@H]2C(=O)N[C@H](C(=O)NCC(=O)N3CCOCC3)CCCCNC(=O)OCCC[C@@H]2C(=O)NO)cc1 | 5 |  | > 2000 |  | > 2000 |  | 6.5 |  |  | > 2000 |  |  |  | 410 |  |  |
| CNC(=O)CNC(=O)[C@@H]1CCCCNC(=O)OCCC[C@H](C(=O)NO)[C@@H](Cc2ccc(-c3ccccc3C(F)(F)F)cc2)C(=O)N1 | 33 |  | > 2000 |  | 450 |  | 3.8 |  |  | 1170 |  |  |  | 380 |  |  |

Second part, the molecule after the results:

| Bound (Homo sapiens [1]) [%] | Ki (Neutrophil collagenase) [nM] | Ki (Interstitial collagenase [2]) [nM] | Ki [3] [nM] | Ki [4] [nM] | Ki [5] [nM] | Ki [6] [nM] | Ki (Stromelysin-1) [nM] | Ki [7] [nM] | Ki [8] [nM] | Ki (Stromelysin-2) [nM] | Ki [9] [nM] | Ki (Matrilysin) [nM] | IC50 (Homo sapiens [10]) [nM] | Ki (Collagenase 3) [nM] | Ki (Interstitial collagenase [11]) [nM] | Structure (SMILES) |
| --- | --- | --- | --- | --- | --- | --- | --- | --- | --- | --- | --- | --- | --- | --- | --- | --- |
| 36 | 672 | > 2000 | > 2000 | 700 | > 2000 | 1.7 | 582 | 390 | 1790 | > 2000 | > 2000 | 177 | 60 | 50 |  | O=C1NCCCC[C@@H](C(=O)NCC(=O)N2CCNCC2)NC(=O)[C@H](Cc2ccc(-c3ccccc3C(F)(F)F)cc2)[C@@H](C(=O)NO)CCCO1 |
| 71 | 272 | > 2000 | > 2000 | > 2000 | > 2000 | 4.6 | > 2000 | 35 | > 2000 | > 2000 | > 2000 | > 2000 | 180 | > 2000 |  | O=C1NCCCC[C@@H](C(=O)NCC(=O)N2CCNCC2)NC(=O)[C@H](Cc2ccc(-c3cc(C(F)(F)F)cc(C(F)(F)F)c3)cc2)[C@@H](C(=O)NO)CCCO1 |
| 55 | 126 | > 2000 | > 2000 | > 2000 | > 2000 | 2.8 | > 2000 | > 2000 | > 2000 | > 2000 | > 2000 | 834 | 70 | 653 |  | O=C1NCCCC[C@@H](C(=O)NCC(=O)N2CCOCC2)NC(=O)[C@H](Cc2ccc(-c3ccccc3C(F)(F)F)cc2)[C@@H](C(=O)NO)CCCO1 |
| 29 |  | > 2000 |  | 11 |  | 3.7 |  |  | 91 |  |  |  | 120 |  |  | O=C1NCCCC[C@@H](C(=O)NCC(=O)N2CCNCC2)NC(=O)[C@H](Cc2ccc(-c3cccc(C(F)(F)F)c3)cc2)[C@@H](C(=O)NO)CCCO1 |
| 83 |  | > 2000 |  | 50 |  | 2.8 |  |  | 183 |  |  |  | 227 |  |  | O=C1NCCCC[C@@H](C(=O)NCC(=O)N2CCOCC2)NC(=O)[C@H](Cc2ccc(-c3cc(Cl)cc(Cl)c3)cc2)[C@@H](C(=O)NO)CCCO1 |
